In ChEMBL document CHEMBL1136453, “New classes of antibacterial oxazolidinones with C-5, methylene O-linked heterocyclic side chains” (2003):
Converted amounts (≈) assume the structure as drawn.

How the values were obtained:
Staphylococcus aureus [1] = experiment: In vitro minimum inhibitory concentration against coagulase negative Staphylococcus aureus methicillin resistant (CNSMR); format: functional
Staphylococcus aureus [2] = experiment: In vitro minimum inhibitory concentration against Staphylococcus aureus Oxford; format: functional; conditions: Staphylococcus aureus; read-out: MIC
Staphylococcus aureus [3] = experiment: In vitro minimum inhibitory concentration against Staphylococcus aureus MRQR; format: functional
Streptococcus pyogenes = experiment: In vitro minimum inhibitory concentration against Streptococcus pyogenes penicillin sensitive; format: functional
Outline: (§1)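 Agar dilution per NCCLS protocol with doubling dilutions from 128 to 0.008 mg/L, incubated at 37 °C. Strains came from an in-house culture collection. MIC reported in mg/L.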

Staphylococcus aureus [4] = experiment: In vivo antibacterial activity against Staphylococcus aureus after intravenous administration (10 mg/kg) in mice using (MTT) mouse thigh test
Enterococcus faecalis = experiment: In vitro minimum inhibitory concentration against Enterococcus faecalis; format: functional; outline: as §1
[5] = In vivo antibacterial activity against Staphylococcus aureus after intravenous administration (5 mg/kg) in mice using (MTT) mouse thigh test

`O=C1O[C@@H](COc2ccsn2)CN1c1ccc(C2=CCOCC2)c(F)c1` showed an MIC (Staphylococcus aureus [1]) of 0.25 µg/mL (≈ 0.664 µM), an MIC (Staphylococcus aureus [2]) of 0.25 µg/mL (≈ 0.664 µM) and an MIC (Staphylococcus aureus [3]) of 0.25 µg/mL (≈ 0.664 µM). For the same compound, the MIC (Streptococcus pyogenes) was 0.5 µg/mL (≈ 1.33 µM), the Activity (Staphylococcus aureus [4]) was 0.21 and the MIC (Enterococcus faecalis) was 0.5 µg/mL (≈ 1.33 µM). It also gave an Activity [5] of 0.01.

For `CC(=O)NC[C@H]1CN(c2ccc(C3=CCOCC3)c(F)c2)C(=O)O1`, the MIC (Staphylococcus aureus [1]) was 0.13 µg/mL (≈ 0.389 µM), the MIC (Staphylococcus aureus [2]) was 0.13 µg/mL (≈ 0.389 µM) and the MIC (Staphylococcus aureus [3]) was 0.25 µg/mL (≈ 0.748 µM). For the same compound, the MIC (Streptococcus pyogenes) was 0.13 µg/mL (≈ 0.389 µM), the Activity (Staphylococcus aureus [4]) was 1.34 and the MIC (Enterococcus faecalis) was 0.13 µg/mL (≈ 0.389 µM). The Activity [5] was 0.6.

`O=C1O[C@@H](COc2cccc[n+]2[O-])CN1c1ccc(C2=CCOCC2)c(F)c1` gave an MIC (Staphylococcus aureus [2]) greater than 128 µg/mL, an MIC (Staphylococcus aureus [3]) greater than 128 µg/mL and an MIC (Streptococcus pyogenes) greater than 128 µg/mL. It also gave an MIC (Enterococcus faecalis) greater than 128 µg/mL.

`N#CCCS(=O)(=O)C[C@H](O)C(=O)N1CC=C(c2c(F)cc(N3C[C@H](COc4ccon4)OC3=O)cc2F)CC1` showed an MIC (Staphylococcus aureus [1]) of 0.5 µg/mL (≈ 0.883 µM), an MIC (Staphylococcus aureus [2]) of 0.25 µg/mL (≈ 0.441 µM) and an MIC (Staphylococcus aureus [3]) of 0.5 µg/mL (≈ 0.883 µM). For the same compound, the MIC (Streptococcus pyogenes) was 0.5 µg/mL (≈ 0.883 µM) and the MIC (Enterococcus faecalis) was 1 µg/mL (≈ 1.77 µM).

`O=C(C(CO)Cn1cncn1)N1CC=C(c2c(F)cc(N3C[C@H](COc4ccon4)OC3=O)cc2F)CC1` (stereo partly specified) gave an MIC (Staphylococcus aureus [1]) of 1 µg/mL (≈ 1.89 µM), an MIC (Staphylococcus aureus [2]) of 0.5 µg/mL (≈ 0.943 µM) and an MIC (Staphylococcus aureus [3]) of 1 µg/mL (≈ 1.89 µM). It also gave an MIC (Streptococcus pyogenes) of 1 µg/mL (≈ 1.89 µM), an Activity (Staphylococcus aureus [4]) of 0.5 and an MIC (Enterococcus faecalis) of 2 µg/mL (≈ 3.77 µM). It also gave an Activity [5] of 0.25.

Compound `O=C1O[C@@H](COc2ccon2)CN1c1ccc(C2=CCN(CCO)CC2)c(F)c1` has an MIC (Staphylococcus aureus [1]) of 4 µg/mL (≈ 9.92 µM), an MIC (Staphylococcus aureus [2]) of 4 µg/mL (≈ 9.92 µM) and an MIC (Staphylococcus aureus [3]) of 8 µg/mL (≈ 19.8 µM). The MIC (Streptococcus pyogenes) was 2 µg/mL (≈ 4.96 µM) and the MIC (Enterococcus faecalis) was 8 µg/mL (≈ 19.8 µM).

Work on `CN1CC=C(c2c(F)cc(N3C[C@H](COc4ccon4)OC3=O)cc2F)CC1` yielded an MIC (Staphylococcus aureus [1]) of 2 µg/mL (≈ 5.11 µM), an MIC (Staphylococcus aureus [2]) of 2 µg/mL (≈ 5.11 µM) and an MIC (Staphylococcus aureus [3]) of 2 µg/mL (≈ 5.11 µM). It also gave an MIC (Streptococcus pyogenes) of 1 µg/mL (≈ 2.56 µM) and an MIC (Enterococcus faecalis) of 4 µg/mL (≈ 10.2 µM).

With `O=C1O[C@@H](COc2ccccn2)CN1c1ccc(C2=CCOCC2)c(F)c1` the MIC (Staphylococcus aureus [1]) was 1 µg/mL (≈ 2.7 µM), the MIC (Staphylococcus aureus [2]) was 0.5 µg/mL (≈ 1.35 µM) and the MIC (Staphylococcus aureus [3]) was 1 µg/mL (≈ 2.7 µM). For the same compound, the MIC (Streptococcus pyogenes) was 2 µg/mL (≈ 5.4 µM), the Activity (Staphylococcus aureus [4]) was 0.15 and the MIC (Enterococcus faecalis) was 2 µg/mL (≈ 5.4 µM). The Activity [5] was 0.

For `O=C([C@@H](O)CO)N1CC=C(c2ccc(N3C[C@H](COc4ccon4)OC3=O)cc2F)CC1`, the MIC (Staphylococcus aureus [1]) was 0.5 µg/mL (≈ 1.12 µM), the MIC (Staphylococcus aureus [2]) was 0.25 µg/mL (≈ 0.559 µM) and the MIC (Staphylococcus aureus [3]) was 0.5 µg/mL (≈ 1.12 µM). It also gave an MIC (Streptococcus pyogenes) of 0.5 µg/mL (≈ 1.12 µM), an Activity (Staphylococcus aureus [4]) of 1.04 and an MIC (Enterococcus faecalis) of 1 µg/mL (≈ 2.24 µM). It also gave an Activity [5] of 0.63.

`O=C1O[C@@H](COc2ccon2)CN1c1ccc(C2=CCN(C(=S)CO)CC2)c(F)c1` gave an MIC (Staphylococcus aureus [1]) of 0.25 µg/mL (≈ 0.577 µM), an MIC (Staphylococcus aureus [2]) of 0.25 µg/mL (≈ 0.577 µM) and an MIC (Staphylococcus aureus [3]) of 0.5 µg/mL (≈ 1.15 µM). It also gave an MIC (Streptococcus pyogenes) of 0.25 µg/mL (≈ 0.577 µM), an Activity (Staphylococcus aureus [4]) of 0.07 and an MIC (Enterococcus faecalis) of 0.5 µg/mL (≈ 1.15 µM). For the same compound, the Activity [5] was -0.01.

For `O=C([C@@H](O)CO)N1CC=C(c2ccc(N3C[C@H](COc4cnsn4)OC3=O)cc2F)CC1`, the MIC (Staphylococcus aureus [1]) was 0.13 µg/mL (≈ 0.28 µM), the MIC (Staphylococcus aureus [2]) was 0.06 µg/mL (≈ 0.129 µM) and the MIC (Staphylococcus aureus [3]) was 0.13 µg/mL (≈ 0.28 µM). It also gave an MIC (Streptococcus pyogenes) of 0.13 µg/mL (≈ 0.28 µM), an Activity (Staphylococcus aureus [4]) of 1.11 and an MIC (Enterococcus faecalis) of 0.25 µg/mL (≈ 0.538 µM). For the same compound, the Activity [5] was 0.42.

For `CC(=O)N1CC=C(c2ccc(N3C[C@H](COc4ccon4)OC3=O)cc2F)CC1`, the MIC (Staphylococcus aureus [1]) was 0.5 µg/mL (≈ 1.25 µM), the MIC (Staphylococcus aureus [2]) was 0.5 µg/mL (≈ 1.25 µM) and the MIC (Staphylococcus aureus [3]) was 0.5 µg/mL (≈ 1.25 µM). For the same compound, the MIC (Streptococcus pyogenes) was 1 µg/mL (≈ 2.49 µM), the Activity (Staphylococcus aureus [4]) was 0.81 and the MIC (Enterococcus faecalis) was 1 µg/mL (≈ 2.49 µM). The Activity [5] was 0.17.

Work on `O=C1O[C@@H](COc2ccncc2)CN1c1ccc(C2=CCOCC2)c(F)c1` yielded an MIC (Staphylococcus aureus [1]) of 32 µg/mL (≈ 86.4 µM), an MIC (Staphylococcus aureus [2]) of 16 µg/mL (≈ 43.2 µM) and an MIC (Staphylococcus aureus [3]) of 32 µg/mL (≈ 86.4 µM). The MIC (Streptococcus pyogenes) was 64 µg/mL (≈ 173 µM) and the MIC (Enterococcus faecalis) was 64 µg/mL (≈ 173 µM).

Compound `Cc1cccc(OC[C@H]2CN(c3ccc(C4=CCOCC4)c(F)c3)C(=O)O2)n1` has an MIC (Staphylococcus aureus [2]) greater than 128 µg/mL, an MIC (Staphylococcus aureus [3]) greater than 128 µg/mL and an MIC (Streptococcus pyogenes) greater than 128 µg/mL. For the same compound, the MIC (Enterococcus faecalis) was greater than 128 µg/mL.

Work on `O=C1O[C@@H](COc2ccncn2)CN1c1ccc(C2=CCOCC2)c(F)c1` yielded an MIC (Staphylococcus aureus [1]) of 2 µg/mL (≈ 5.39 µM), an MIC (Staphylococcus aureus [2]) of 1 µg/mL (≈ 2.69 µM) and an MIC (Staphylococcus aureus [3]) of 2 µg/mL (≈ 5.39 µM). It also gave an MIC (Streptococcus pyogenes) of 4 µg/mL (≈ 10.8 µM), an Activity (Staphylococcus aureus [4]) of 0.34 and an MIC (Enterococcus faecalis) of 4 µg/mL (≈ 10.8 µM). For the same compound, the Activity [5] was 0.23.

`O=C1O[C@@H](COc2ccccc2)CN1c1ccc(C2=CCOCC2)c(F)c1` gave an MIC (Staphylococcus aureus [2]) greater than 128 µg/mL, an MIC (Staphylococcus aureus [3]) greater than 128 µg/mL and an MIC (Streptococcus pyogenes) greater than 128 µg/mL. It also gave an MIC (Enterococcus faecalis) greater than 128 µg/mL.

With `O=C(C(CO)CO)N1CC=C(c2c(F)cc(N3C[C@H](COc4ccon4)OC3=O)cc2F)CC1` the MIC (Staphylococcus aureus [1]) was 0.5 µg/mL (≈ 1.04 µM), the MIC (Staphylococcus aureus [2]) was 0.5 µg/mL (≈ 1.04 µM) and the MIC (Staphylococcus aureus [3]) was 0.5 µg/mL (≈ 1.04 µM). For the same compound, the MIC (Streptococcus pyogenes) was 0.5 µg/mL (≈ 1.04 µM), the Activity (Staphylococcus aureus [4]) was 0.41 and the MIC (Enterococcus faecalis) was 1 µg/mL (≈ 2.09 µM). The Activity [5] was 0.37.

`Cc1cccnc1OC[C@H]1CN(c2ccc(C3=CCOCC3)c(F)c2)C(=O)O1` gave an MIC (Staphylococcus aureus [1]) of 16 µg/mL (≈ 41.6 µM), an MIC (Staphylococcus aureus [2]) of 8 µg/mL (≈ 20.8 µM) and an MIC (Staphylococcus aureus [3]) of 16 µg/mL (≈ 41.6 µM). For the same compound, the MIC (Streptococcus pyogenes) was 8 µg/mL (≈ 20.8 µM) and the MIC (Enterococcus faecalis) was 32 µg/mL (≈ 83.2 µM).

Work on `N#Cc1ccc(OC[C@H]2CN(c3ccc(C4=CCOCC4)c(F)c3)C(=O)O2)nc1` yielded an MIC (Staphylococcus aureus [2]) greater than 128 µg/mL, an MIC (Staphylococcus aureus [3]) greater than 128 µg/mL and an MIC (Streptococcus pyogenes) greater than 128 µg/mL. It also gave an MIC (Enterococcus faecalis) greater than 128 µg/mL.

`O=C1O[C@@H](COc2cccnn2)CN1c1ccc(C2=CCOCC2)c(F)c1` showed an MIC (Staphylococcus aureus [1]) of 2 µg/mL (≈ 5.39 µM), an MIC (Staphylococcus aureus [2]) of 2 µg/mL (≈ 5.39 µM) and an MIC (Staphylococcus aureus [3]) of 2 µg/mL (≈ 5.39 µM). For the same compound, the MIC (Streptococcus pyogenes) was 2 µg/mL (≈ 5.39 µM) and the MIC (Enterococcus faecalis) was 4 µg/mL (≈ 10.8 µM).
